Active and inactive are the calls of the source. No cut-off for these calls is given here.
What was measured:
Plasmodium falciparum [1] = assay: Antiplasmodial activity against chloroquine-sensitive Plasmodium falciparum F32 by [3H]hypoxanthine uptake; format: functional, organism-based
Method in brief: (§1)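 Parasites kept in continuous culture per Trager and Jensen (modified) and synchronized every 48 h by 5% D-sorbitol lysis. Growth was read as [3H]hypoxanthine incorporation by the modified Desjardins method.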

MCF7 = assay: Cytotoxicity against human MCF7 cells assessed as [3H]hypoxanthine incorporation; format: cell-based
Method in brief: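 MCF-7 cells were grown in DMEM with 2 mM L-glutamine and 10% FCS at 37 °C, 5% CO2. Exponential-phase cells were trypsinized and seeded at 200 000 cells/mL. After 24 h, the medium was replaced with fresh medium containing compound at 0.01–100 µg/mL. Viability was read by [3H]hypoxanthine incorporation, and IC50 was taken graphically from dose-response curves.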

Plasmodium falciparum [2] = assay: Antiplasmodial activity against chloroquine-resistant Plasmodium falciparum FcB1 by [3H]hypoxanthine uptake; format: functional, organism-based; method in brief: as §1
[3] = Selectivity index ratio of IC50 for human MCF7 cells to IC50 for chloroquine-sensitive Plasmodium falciparum F32; format: functional
Method in brief: (§2)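 The ratio compares the MCF-7 IC50 with the parasite IC50. MCF-7 cells were grown in DMEM with 2 mM L-glutamine and 10% FCS at 37 °C, 5% CO2, and used in exponential growth. They were seeded at 200 000 cells/mL; after 24 h, compounds were added at 0.01–100 µg/mL. Viability was read by [3H]hypoxanthine incorporation and IC50 taken graphically from the curves. Parasite IC50s came from the [3H]hypoxanthine incorporation assay on synchronized cultures.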

Plasmodium falciparum [4] = assay: Inhibition of Plasmodium falciparum Pfnek1 at 1 uM
Method in brief: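 Compounds were tested at 50, 5 and 1 µM with equal DMSO in all reactions. Reactions were stopped with Laemmli buffer and run on SDS-PAGE. Remaining activity (%) was quantified by autoradiography and phosphorimaging; no IC50 was determined.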

Plasmodium falciparum [5] = assay: Inhibition of Plasmodium falciparum Pfnek1 at 50 uM
Method in brief: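 Kinase reaction in 20 mM Tris/HCl pH 7.5 with 20 mM MgCl2, 2 mM MnCl2, 0.25 µCi [γ-33P]ATP and 5 µg myelin basic protein as substrate. Compounds were tested at 50, 5 and 1 µM with equal DMSO in all reactions. Reactions were stopped in Laemmli buffer and run on SDS gel. Gels were Coomassie-stained, dried, autoradiographed and quantified by phosphorimaging as % remaining activity.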

Plasmodium falciparum [6] = assay: Antiplasmodial activity against chloroquine-resistant Plasmodium falciparum FcM29 by [3H]hypoxanthine uptake; format: functional, organism-based; method in brief: as §1
[7] = test system: Plasmodium vinckei petteri; assay: Antiplasmodial activity as reduced parasitaemia at day 5 in Plasmodium vinckei petteri infected CD mice (Mus musculus) at 5 mg/kg/day intraperitoneal dose; format: functional; settings: ip, 120 h
Method in brief: (§3)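 Four-day suppressive test in female CD mice (20 ± 2 g), each infected on day 0 with 10^6 P. vinckei petteri-parasitized erythrocytes in RPMI. Groups of five received ip doses on days 0–3. Controls got RPMI alone. Parasitaemia was counted on Giemsa-stained tail-blood smears (≥5000 erythrocytes). % inhibition = (control − treated)/control × 100.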

[8] = Toxicity in Plasmodium vinckei petteri infected CD mice (Mus musculus) assessed as mortality at 20 mg/kg/day, intraperitoneally measured on day 15; format: organism-based; set-up: route intraperitoneal; settings: in vivo, ip, read-out: INH
Method in brief: (§4)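 4-day suppressive test in female CD mice (20 ± 2 g) infected on day 0 with 10^6 parasitized red cells in RPMI. Groups of five were dosed intraperitoneally on days 0–3 at 5 or 20 mg/kg; reference dosing was 1 or 10 mg/kg, with RPMI-alone controls. Parasitaemia was counted on day-4 Giemsa tail-blood smears. Survival was followed for three additional weeks.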

[9] = Selectivity index ratio of IC50 for human MCF7 cells to IC50 for chloroquine-resistant Plasmodium falciparum FcM29; format: functional; method in brief: as §2
[10] = Toxicity in Plasmodium vinckei petteri infected CD mice (Mus musculus) assessed as mortality at 5 mg/kg/day, intraperitoneally measured on day 15; format: organism-based; set-up: route intraperitoneal; settings: in vivo, ip, read-out: INH; method in brief: as §4
[11] = Toxicity in Plasmodium vinckei petteri infected CD mice (Mus musculus) assessed as mortality at 20 mg/kg/day, intraperitoneally measured on day 1; format: organism-based; set-up: route intraperitoneal; settings: in vivo, ip, read-out: INH; method in brief: as §4
[12] = Toxicity in Plasmodium vinckei petteri infected CD mice (Mus musculus) assessed as mortality at 5 mg/kg/day, intraperitoneally measured on day 1; format: organism-based; set-up: route intraperitoneal; settings: in vivo, ip, read-out: INH; method in brief: as §4
[13] = Toxicity in Plasmodium vinckei petteri infected CD mice (Mus musculus) assessed as mortality at 5 mg/kg/day, […] measured on day 5; format: organism-based; settings: in vivo, read-out: INH
[14] = Selectivity index ratio of IC50 for human MCF7 cells to IC50 for chloroquine-resistant Plasmodium falciparum FcB1; format: functional; method in brief: as §2
[15] = Toxicity in Plasmodium vinckei petteri infected CD mice (Mus musculus) assessed as mortality at 20 mg/kg/day, intraperitoneally measured on day 5; format: organism-based; set-up: route intraperitoneal; settings: in vivo, ip, read-out: INH; method in brief: as §4
[16] = test system: Plasmodium vinckei petteri; assay: Antiplasmodial activity as reduced parasitaemia at day 5 in Plasmodium vinckei petteri infected CD mice (Mus musculus) at 20 mg/kg/day intraperitoneal dose; format: functional; settings: ip, 120 h; method in brief: as §3
[17] = test system: Plasmodium vinckei petteri; assay: Antiplasmodial activity as reduced parasitaemia at day 5 in Plasmodium vinckei petteri infected CD mice (Mus musculus) at 10 mg/kg/day intraperitoneal dose; format: functional; settings: ip, 120 h; method in brief: as §3
[18] = Toxicity in Plasmodium vinckei petteri infected CD mice (Mus musculus) assessed as mortality at 1 mg/kg/day, intraperitoneally measured on day 5; format: organism-based; set-up: route intraperitoneal; settings: in vivo, ip, read-out: INH; method in brief: as §4
[19] = test system: Plasmodium vinckei petteri; assay: Antiplasmodial activity as reduced parasitaemia at day 5 in Plasmodium vinckei petteri infected CD mice (Mus musculus) at 1 mg/kg/day intraperitoneal dose; format: functional; settings: ip, 120 h; method in brief: as §3
[20] = Toxicity in Plasmodium vinckei petteri infected CD mice (Mus musculus) assessed as mortality at 1 mg/kg/day, intraperitoneally measured on day 15; format: organism-based; set-up: route intraperitoneal; settings: in vivo, ip, read-out: INH; method in brief: as §4
[21] = Toxicity in Plasmodium vinckei petteri infected CD mice (Mus musculus) assessed as mortality at 10 mg/kg/day, intraperitoneally measured on day 1; format: organism-based; set-up: route intraperitoneal; settings: in vivo, ip, read-out: INH; method in brief: as §4
[22] = Toxicity in Plasmodium vinckei petteri infected CD mice (Mus musculus) assessed as mortality at 10 mg/kg/day, intraperitoneally measured on day 15; format: organism-based; set-up: route intraperitoneal; settings: in vivo, ip, read-out: INH; method in brief: as §4
[23] = Toxicity in Plasmodium vinckei petteri infected CD mice (Mus musculus) assessed as mortality at 1 mg/kg/day, intraperitoneally measured on day 1; format: organism-based; set-up: route intraperitoneal; settings: in vivo, ip, read-out: INH; method in brief: as §4
[24] = Toxicity in Plasmodium vinckei petteri infected CD mice (Mus musculus) assessed as mortality at 10 mg/kg/day, intraperitoneally measured on day 5; format: organism-based; set-up: route intraperitoneal; settings: in vivo, ip, read-out: INH; method in brief: as §4

## C[C@@]12CCC[C@]3(C)c4cc5c(O)ccc(O)c5cc4C(=O)[C@](O)(OC1)[C@H]23 [ALISIAQUINOL]
Plasmodium falciparum [1]
  IC50: 9.9 µM
MCF7
  IC50: 1.7 µM
Plasmodium falciparum [2]
  IC50: 6.4 µM
[3]
  Ratio IC50: <1
Plasmodium falciparum [4]
  inhibition: 49%
Plasmodium falciparum [5]
  Activity: Active
Plasmodium falciparum [6]
  IC50: 7.9 µM

## COC1=CC(=O)c2cc3c(cc2C1=O)C(=O)[C@]1(O)OC[C@@]2(C)CCC[C@@]3(C)[C@@H]21 [ALISIAQUINONE B]
Plasmodium falciparum [1]
  IC50: 7.1 µM
MCF7
  IC50: 0.8 µM
Plasmodium falciparum [2]
  IC50: 8.4 µM
[3]
  Ratio IC50: <1
Plasmodium falciparum [6]
  IC50: 2.6 µM

## C[C@@]12CCC[C@]3(C)c4cc5c(cc4C(=O)[C@](O)(OC1)[C@H]23)C(=O)C=CC5=O [ALISIAQUINONE A]
Plasmodium falciparum [1]
  IC50: 9.1 µM
[7]
  inhibition in vivo at 5 mg/kg/day: 63%
MCF7
  IC50: 36 µM
[8]
  mortality: 100%
[9]
  Ratio IC50: 4
Plasmodium falciparum [2]
  IC50: 7.4 µM
[10]
  mortality: 40%
[3]
  Ratio IC50: 4
Plasmodium falciparum [4]
  inhibition: 41%
[11]
  mortality: 100%
[12]
  mortality: 0%
Plasmodium falciparum [5]
  Activity: Active
[13]
  mortality: 0%
Plasmodium falciparum [6]
  IC50: 8.5 µM
[14]
  Ratio IC50: 5
[15]
  mortality: 100%

## C[C@@]12CCC[C@]3(C)c4cc5c(cc4C(=O)[C@](O)(OC1)[C@H]23)C(=O)C1=C(NCCS1(=O)=O)C5=O [ALISIAQUINONE C]
Plasmodium falciparum [1]
  IC50: 0.15 µM
[7]
  inhibition in vivo at 5 mg/kg/day: 36%
MCF7
  IC50: 41 µM
[8]
  mortality: 100%
[9]
  Ratio IC50: 500
Plasmodium falciparum [2]
  IC50: 0.21 µM
[10]
  mortality: 60%
[3]
  Ratio IC50: 270
Plasmodium falciparum [4]
  Activity: inactive
[11]
  mortality: 60%
[12]
  mortality: 0%
[13]
  mortality: 0%
Plasmodium falciparum [6]
  IC50: 0.08 µM
[14]
  Ratio IC50: 200
[16]
  inhibition in vivo at 20 mg/kg/day: 42%
[15]
  mortality: 80%

## CCN(CC)CCCC(C)Nc1ccnc2cc(Cl)ccc12 (stereo not drawn) [CHLOROQUINE]
MCF7
  IC50: 12 µM
[17]
  inhibition in vivo at 10 mg/kg/day: 100%
[18]
  mortality: 0%
[19]
  inhibition in vivo at 1 mg/kg/day: 0%
[20]
  mortality: 100%
[21]
  mortality: 0%
[22]
  mortality: 0%
[23]
  mortality: 0%
[24]
  mortality: 0%

Reference: ChEMBL document CHEMBL1157424, “Alisiaquinones and alisiaquinol, dual inhibitors of Plasmodium falciparum enzyme targets from a New Caledonian deep water sponge” (J Nat Prod, 2008)
